What was measured:
Format in all cases: functional
Mus musculus [1] = species: Mus musculus; experiment: Analgesic activity was determined in mouse writhing test
How it was run: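 Mice received test compound sc; 30 min later 0.2 mL of 0.08 N HCl was given ip. Animals were watched for 15 min for absence of abdominal stretching (writhing). Activity was expressed as ED50 in mg/kg.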

Mus musculus [2] = experiment: Analgesic activity was determined in mouse tail flick writhing test by intraperitoneal administration of 0.2 mL of 0.08 N HCl 30 min after the subcutaneous injection of the compound
Mus musculus [3] = experiment: Analgesic activity was determined in mouse pinch writhing test by intraperitoneal administration of 0.2 mL of 0.08 N HCl 30 min after the subcutaneous injection of the compound
Rattus norvegicus [4] = experiment: Hypotensive activity in the rat as change in blood pressure (mmHg) at 24 hr after of 50 mg/kg oral dose of the compound; Bradycardia
How it was run: (§1)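 Conscious restrained female Sprague-Dawley rats fitted with chronic indwelling aortic cannulas exteriorized at the nape. Towel restraint kept sympathetic tone high. Blood pressure was recorded directly by transducer and polygraph at 4 and 24 h after oral dosing in carboxymethylcellulose vehicle at 10 mL/kg. A change of ±5 mmHg was taken as not significant.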

Rattus norvegicus [5] = experiment: Hypotensive activity in the rat as change in blood pressure (mmHg) at 4 hr after a 50 mg/kg oral dose of the compound; how it was run: as §1
Rattus norvegicus [6] = experiment: Hypotensive activity in the rat as change in blood pressure (mmHg) at 24 hr after of 50 mg/kg oral dose of the compound; how it was run: as §1
Mus musculus [7] = experiment: Analgesic activity was determined in mouse writhing test by intraperitoneal administration of 0.2 mL of 0.08 N HCl 30 min after the subcutaneous injection of the compound(expt.2); conditions: 0.5 h

| Structure (SMILES) | ED50 (Mus musculus [1]; Mus musculus) [mg/kg] | BP (Rattus norvegicus [5]) [mmHg] | further results |
| --- | --- | --- | --- |
| C/N=C\Nc1c(C)cc(C)cc1C | 0.11 |  |  |
| C/N=C\Nc1cccc(Cl)c1Cl | 0.8 |  |  |
| Cc1cc(C(O)c2ccc(Cl)cc2)cc(C)c1/N=C/N(C)C (centres undefined) | > 50 |  |  |
| CC(=O)OC(C)c1cc(C)c(/N=C/N(C)C)c(C)c1 (centres undefined) | > 30 |  |  |
| C/N=C\Nc1ccccc1Cl | 35 |  |  |
| Cc1cc(C(C)O)cc(C)c1/N=C/N(C)C (centres undefined) | 40 |  |  |
| CCOC(=O)C(C)c1cc(C)c(/N=C/N(C)C)c(C)c1 (centres undefined) | > 50 |  | ED50 (Mus musculus [1]): 8 mg/kg; ED50 (Mus musculus [2]): 18 mg/kg; ED50 (Mus musculus [3]): 22 mg/kg |
| Cc1cc(C(O)c2ccc(Cl)c(Cl)c2)cc(C)c1/N=C/N(C)C (centres undefined) | > 50 |  |  |
| C/N=C\Nc1c(Cl)cccc1Cl.Cl | 4.4 | -21 | BP (Rattus norvegicus [4]): -13 mmHg |
| C/N=C\Nc1ccc(Cl)cc1Cl | > 50 |  |  |
| Cc1ccc(/N=C/N(C)C)c(C)c1.Cl | 0.1 |  |  |
| CCOC(=O)C(C)(O)c1cc(C)c(/N=C/N(C)C)c(C)c1 (centres undefined) | > 50 |  |  |
| CCOC(=O)C(C)(OC(C)=O)c1cc(C)c(/N=C/N(C)C)c(C)c1 (centres undefined) | > 50 |  |  |
| C/N=C\Nc1cc(Cl)ccc1Cl.Cl | > 50 | 3 | BP (Rattus norvegicus [6]): 5 mmHg |
| Cc1cccnc1/N=C/N(C)C.Cl | > 50 | 8 | BP (Rattus norvegicus [6]): 9 mmHg |
| C/N=C\Nc1ccc(C)cc1C.Cl | 0.02 | -10 | BP (Rattus norvegicus [4]): -19 mmHg |
| CN(C)/C=N/c1cc(Cl)ccc1Cl.Cl | > 50 | -5 | BP (Rattus norvegicus [6]): -4 mmHg |
| Cc1cccc(C)c1/N=C/N(C)C.Cl | 0.1 | -15 | BP (Rattus norvegicus [6]): -21 mmHg |
| CCOC(=O)c1cc(C)c(/N=C/N(C)C)c(C)c1.Cl | > 50 |  |  |
| CN(C)/C=N/c1c(Cl)cccc1Cl.Cl | 3 | -24 | BP (Rattus norvegicus [4]): -4 mmHg |
| C/N=C\Nc1ccc(Cl)c(Cl)c1.Cl | > 50 | 0 | BP (Rattus norvegicus [6]): -3 mmHg |
| Cc1cc(C)c(/N=C/N(C)C)c(C)c1.Cl | 0.4 | -10 | ED50 (Mus musculus [7]): 0.37 mg/kg; BP (Rattus norvegicus [6]): 2 mmHg |
| CN(C)/C=N/c1ccc(Cl)c(Cl)c1.Cl | > 50 | 0 | BP (Rattus norvegicus [6]): 2 mmHg |
| Clc1cccc(Cl)c1NC1=NCCN1 [CLONIDINE] | 0.02 | -29 |  |

Reference: ChEMBL document CHEMBL1124241, “Arylformamidines with antinociceptive properties” (1988)
